This is an account of results in ChEMBL document CHEMBL3792366, “Role of disulfide linkage in action of bis(dialkylaminethiocarbonyl)disulfides as potent double-Edged microbicidal spermicide: Design, synthesis and biology” (Eur J Med Chem, 2016).

One assay has as its system Sporothrix schenckii. Description: Antifungal activity against Sporothrix schenckii after 48 hrs by broth microdilution method. The class given is functional. The method in brief:
(§1)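 NCCLS broth microdilution in RPMI 1640 buffered with MOPS; starting inoculum 1–5 × 10^3 CFU/mL; plates incubated at 35 °C; MIC read after 48 h.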

Assay [1] can be described thus: Toxicity in Lactobacillus jensenii ATCC 25258 after 72 hrs.
Another assay deals with Candida albicans. The assay is described as follows: Antifungal activity against Candida albicans after 48 hrs by broth microdilution method. The class given is functional. The method in brief: as §1
(In general: Broth dilution looks for growth in wells or tubes with falling amounts of substance.)

The test system of assay [2] is Oryctolagus cuniculus. The assay is described as follows: In vivo spermicidal activity in Belgian rabbit assessed as decrease in litter size at 25 mg via intravaginal instillation measured 30 to 34 days post gestation period. The class given is functional. More on the design: scale not given: the % may be the effect or the level left. An outline of the steps:
(§2)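 Young adult female Belgian rabbits. Compound was blended into K-Y Jelly, with plain jelly for controls. Two mL of jelly was instilled 10–12 cm deep into the vagina by catheter, with the animal supine.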

The subject of assay [3] is Oryctolagus cuniculus. Description: In vivo spermicidal activity in Belgian rabbit assessed as decrease in pregnancy rate administered via intravaginal instillation measured 30 to 34 days post gestation period. The class given is functional, organism-based. The method in brief: as §2
The next assay concerns Candida parapsilosis. Description: Antifungal activity against Candida parapsilosis ATCC 22019 after 48 hrs by broth microdilution method. The class given is functional. The following applies: Lodderomyces parapsilosis, ATCC 22019, 48 h. An outline of the steps: as §1
In assay [4] the test system is Oryctolagus cuniculus. Description: In vivo spermicidal activity in Belgian rabbit assessed as decrease in litter size at 10 mg via intravaginal instillation measured 30 to 34 days post gestation period. More on the design: scale not given: the % may be the effect or the level left. The class given is functional. The method in brief:
as §2

For assay [5], the system named is Oryctolagus cuniculus. Description: In vivo spermicidal activity in Belgian rabbit assessed as decrease in pregnancy rate at 10 mg via intravaginal instillation measured 30 to 34 days post gestation period. The class given is functional. An outline of the steps:
as §2

Assay [6] has as its system Trichophyton mentagrophytes. The assay is described as follows: Antifungal activity against Trichophyton mentagrophytes after 48 hrs by broth microdilution method. The class given is functional. An outline of the steps: as §1
Assay [7] concerns Oryctolagus cuniculus. The assay is described as follows: In vivo spermicidal activity in Belgian rabbit assessed as decrease in litter size at 50 mg via intravaginal instillation measured 30 to 34 days post gestation period. The class given is functional. More on the design: scale not given: the % may be the effect or the level left. The method in brief: as §2
In a further assay the test system is Cryptococcus neoformans. Description: Antifungal activity against Cryptococcus neoformans after 48 hrs by broth microdilution method. The class given is functional. An outline of the steps:
as §1

In assay [8] the test system is Oryctolagus cuniculus. Description: In vivo spermicidal activity in Belgian rabbit assessed as decrease in pregnancy rate at 25 mg via intravaginal instillation measured 30 to 34 days post gestation period. The class given is functional. The method in brief:
as §2

Assay [9] relates to Trichomonas vaginalis. The assay is described as follows: Antitrichomonas activity against metronidazole-susceptible Trichomonas vaginalis in sc dosed mouse assessed as spleen weight at 5 ug administered daily measured after 7 days (reference value: 0.59 g). The class given is functional.
In assay [10] the test system is Trichomonas vaginalis. Description: Potency index, ratio of metronidazole MIC to compound MIC for metronidazole-resistant trophozoite stage of Trichomonas vaginalis ATCC 50143. The class given is functional.
For assay [11], the system named is Trichomonas vaginalis. Description: Antitrichomonas activity against metronidazole-susceptible Trichomonas vaginalis in sc dosed mouse assessed as pustule formation at 5 ug administered daily measured after 5 days (reference value: 109 mm'2). The class given is functional.
Assay [12] is described as follows: Selectivity index, ratio of IC50 for Lactobacillus jensenii ATCC 25258 to MIC for trophozoite stage of Trichomonas vaginalis clinical isolate.
The test system of assay [13] is Trichomonas vaginalis. The assay is described as follows: Antitrichomonas activity against Trichomonas vaginalis assessed as reduction in free thiol levels in parasite membrane at MIC after 24 hrs by fluorescence microscopy. The class given is functional, organism-based.
For assay [14], the system named is Trichomonas vaginalis. Description: Antitrichomonas activity against trophozoite stage of Trichomonas vaginalis clinical isolate assessed as cell viability under anaerobic condition after 48 hrs by trypan blue exclusion assay. The class given is functional. The method in brief: (§3)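 Log-phase T. vaginalis grown in TYM with 10% FCS, vitamin mix and penicillin/streptomycin at 37 °C. Compounds were made as 100 µg/mL DMSO stocks and serially diluted in TYM down to 0.1 µg/mL; DMSO/TYM served as vehicle. Parasites were incubated anaerobically at 37 °C, and viability was checked by trypan blue exclusion from 3 to 48 h. MIC = lowest concentration killing all cells by 48 h; each test was repeated three times.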

Assay [15] can be described thus: Selectivity index, ratio of IC50 for Lactobacillus jensenii ATCC 25258 to MIC for metronidazole resistant trophozoite stage of Trichomonas vaginalis ATCC 50143.
In assay [16] the test system is Trichomonas vaginalis. Description: Antitrichomonas activity against metronidazole-resistant trophozoite stage of Trichomonas vaginalis ATCC 50143 assessed as cell viability under anaerobic condition after 48 hrs by trypan blue exclusion assay. The class given is functional. The following applies: ATCC 50143, 48 h. An outline of the steps:
as §3

Assay [17] has as its system Trichomonas vaginalis. The assay is described as follows: Antitrichomonas activity against metronidazole-susceptible Trichomonas vaginalis in sc dosed mouse assessed as pustule formation at 5 ug administered daily measured after 7 days (reference value: 190 mm'2). The class given is functional.
In the next assay the test system is HeLa. Description: Cytotoxicity against human HeLa cells after 5 hrs by lactate dehydrogenase release assay. The class given is cell-based. An outline of the steps: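 HeLa cells were seeded at 2×10^4/well in triplicate and grown 24 h at 37 °C in 5% CO2. The DMEM was then replaced with medium holding serially diluted compound, and plates were incubated 5 h. LDH release in the supernatant was measured colorimetrically at 490 nm, and IC50 was derived from it.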

For assay [18], the system named is Oryctolagus cuniculus. The assay is described as follows: In vivo spermicidal activity in Belgian rabbit assessed as decrease in pregnancy rate at 50 mg via intravaginal instillation measured 30 to 34 days post gestation period. The class given is functional. An outline of the steps:
as §2

The nature of assay [19]: Spermicidal activity in human sperms assessed as motility measured within 30 secs by phase contrast microscopy. The class given is functional, Sperm. The method in brief: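 Liquefied human semen (0.05 mL) was added to 0.25 mL test solution and vortexed 10 s at low speed. Motile sperm were scored visually under phase contrast in five fields within 30 s; assays in triplicate; MEC = minimum effective concentration.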

Assay [20] has as its system Oryctolagus cuniculus. Description: In vivo spermicidal activity in Belgian rabbit assessed as decrease in litter size at 15 mg via intravaginal instillation measured 30 to 34 days post gestation period. Also on record: scale not given: the % may be the effect or the level left. The class given is functional. The method in brief: as §2
In assay [21] the test system is Oryctolagus cuniculus. The assay is described as follows: In vivo spermicidal activity in Belgian rabbit assessed as decrease in pregnancy rate at 20 mg via intravaginal instillation measured 30 to 34 days post gestation period. The class given is functional. The method in brief:
as §2

Another assay relates to Sperm. Description: Spermicidal activity in human sperm assessed as decrease in free thiol levels in sperm membrane at MEC after 15 mins by mBBr dye based fluorescence microscopy. The class given is functional, cell membranes. The method in brief:
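Semen (0.5 mL) was incubated with 2.5 mL of compound at MEC, or saline, for 15 min at room temperature. Sperm were pelleted at 700×g, washed in PBS and labelled with 0.5 mM (final) mBBr for 15 min in the dark. After washing, cells were imaged by epifluorescence (UV1A filter) at equal exposure times.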

Assay [22] deals with Oryctolagus cuniculus. Description: In vivo spermicidal activity in Belgian rabbit assessed as decrease in pregnancy rate at 15 mg via intravaginal instillation measured 30 to 34 days post gestation period. The class given is functional. An outline of the steps:
as §2

In assay [23] the test system is Oryctolagus cuniculus. Description: In vivo spermicidal activity in Belgian rabbit assessed as decrease in litter size at 20 mg via intravaginal instillation measured 30 to 34 days post gestation period. The class given is functional. Also on record: scale not given: the % may be the effect or the level left. An outline of the steps:
as §2

Values after ≈ are worked out from the molar mass of the structure shown. Active and inactive are the calls of the source. The rule behind the calls is not given here. Some results are limits rather than exact numbers.

For `N#CCCCN1CCN(C(=S)SSC(=S)N2CCN(CCCC#N)CC2)CC1`, the MIC is 109 µM (≈ 49.8 µg/mL) against Sporothrix schenckii; more than 109 µM in the assay on Candida albicans; more than 109 µM with Candida parapsilosis; 109 µM (≈ 49.8 µg/mL) in [6]; more than 109 µM against Cryptococcus neoformans; 6.8 µM (≈ 3.11 µg/mL) in the assay with Trichomonas vaginalis [14]. The minimal inhibitory concentration (MIC) in the assay with Trichomonas vaginalis [16] amounted to 6.8 µM (≈ 3.11 µg/mL). Also, the concentration for half-maximal inhibition (IC50) was determined as 6110 µM in assay [1] and 2510 µM in the assay with HeLa. For the same compound, the Activity in the assay on Oryctolagus cuniculus [2] was 100%; with Oryctolagus cuniculus [3], “Dose-dependent effect”; in the assay on Oryctolagus cuniculus [4], 90%; in the assay with Oryctolagus cuniculus [7], 100%; in the assay with Trichomonas vaginalis [9], 0.3 g; with Trichomonas vaginalis [11] it was 15 mm2. Also, the Activity in the assay with Trichomonas vaginalis [17] is listed as 5.75 mm2. Further, the Efficacy in the assay with Oryctolagus cuniculus [5] is reported as 85.7%; in the assay with Oryctolagus cuniculus [8] it was 100%; with Oryctolagus cuniculus [18], 100%. For the same compound, the Ratio in the assay with Trichomonas vaginalis [10] is on record as 16. For the same compound, the Selectivity Index in assay [12] and in [15] was 368 throughout. The result with Trichomonas vaginalis [13] was Active. The MEC in assay [19] is recorded as 0.001%.

For the compound `CCCCN1CCN(C(=S)SSC(=S)N2CCN(CCCC)CC2)CC1`, the MIC against Sporothrix schenckii worked out at 114 µM (≈ 49.6 µg/mL); with Candida albicans, 57.4 µM (≈ 25 µg/mL); against Candida parapsilosis, 57.4 µM (≈ 25 µg/mL); in assay [6], 114 µM (≈ 49.6 µg/mL); with Cryptococcus neoformans, 114 µM (≈ 49.6 µg/mL); in the assay on Trichomonas vaginalis [14] it was 14.3 µM (≈ 6.22 µg/mL). Further, the MIC with Trichomonas vaginalis [16] turned out to be 28.7 µM (≈ 12.5 µg/mL). Moreover, the half-inhibitory concentration (IC50) was 832 µM in assay [1] and 359 µM with HeLa. Moreover, the Activity result is “Dose-dependent effect” with Oryctolagus cuniculus [3], 74% in the assay with Oryctolagus cuniculus [20], 67% with Oryctolagus cuniculus [4] and 76% with Oryctolagus cuniculus [23]. The Efficacy amounted to 37.5% with Oryctolagus cuniculus [5], 50% in the assay on Oryctolagus cuniculus [21] and 62.5% in the assay with Oryctolagus cuniculus [22]. For the same compound, the outcome with Sperm was Active. In the assay on Trichomonas vaginalis [10], the Ratio is given as 4. In addition, the Selectivity Index in assay [12] stood at 25; in assay [15] it was 12. Besides, the MEC in assay [19] came out at 0.001%.

A word on the MIC: it is the lowest concentration that inhibits growth of the organism. Usually IC50 stands for the concentration needed to halve the response being measured.
